Experimental data reported in ChEMBL document CHEMBL1124310, “Antiinflammatory 2,6-di-tert-butyl-4-(2-arylethenyl)phenols” (J Med Chem, 1989).

Columns and labels:
[1] = target: T1, Polyunsaturated fatty acid 5-lipoxygenase (Homo sapiens) (UniProt P09917); assay: Inhibitory activity against 5-lipoxygenase at 10 uM concentration
T1 sequence (whole entry): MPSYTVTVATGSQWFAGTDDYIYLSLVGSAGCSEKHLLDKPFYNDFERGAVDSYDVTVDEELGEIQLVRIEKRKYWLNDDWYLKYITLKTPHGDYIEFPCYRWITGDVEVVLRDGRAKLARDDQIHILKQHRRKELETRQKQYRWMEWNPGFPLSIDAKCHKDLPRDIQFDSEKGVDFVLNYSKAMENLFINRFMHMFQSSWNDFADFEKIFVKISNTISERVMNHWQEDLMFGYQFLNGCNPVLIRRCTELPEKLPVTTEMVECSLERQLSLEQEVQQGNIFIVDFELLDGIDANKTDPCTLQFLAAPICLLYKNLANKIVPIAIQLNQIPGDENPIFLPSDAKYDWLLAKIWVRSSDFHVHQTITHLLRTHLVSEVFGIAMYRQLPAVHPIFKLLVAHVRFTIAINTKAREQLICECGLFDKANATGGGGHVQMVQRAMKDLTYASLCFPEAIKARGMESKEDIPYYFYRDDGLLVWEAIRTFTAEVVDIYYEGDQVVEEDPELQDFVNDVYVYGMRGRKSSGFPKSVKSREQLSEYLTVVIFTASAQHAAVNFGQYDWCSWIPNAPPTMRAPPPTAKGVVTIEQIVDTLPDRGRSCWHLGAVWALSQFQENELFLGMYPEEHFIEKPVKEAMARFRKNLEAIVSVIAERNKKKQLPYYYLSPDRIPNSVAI
Method in brief: (§1)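 Human peripheral blood leukocytes (5 × 10^6/0.5 mL) in pH 7.2 phosphate buffer with 0.6 mM Ca2+ and 1.0 mM Mg2+ incubated with compound for 15 min at 37 °C with shaking. 5-HETE band area measured as % of total radioactivity. Inhibition = (1 − cmd/cntl) × 100; single determination in duplicate; ANOVA, p<0.05.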

[2] = target: T1, Polyunsaturated fatty acid 5-lipoxygenase (Homo sapiens); assay: Inhibitory activity against 5-lipoxygenase at 1 uM concentration; method in brief: as §1
Rattus norvegicus [3] = assay: Inhibitory activity against developing adjuvant-induced arthritis (Dev AA) in rat at 5 mg/kg concentration; format: functional
Rattus norvegicus [4] = assay: Inhibitory activity against developing adjuvant-induced arthritis (Dev AA) in rat at 25 mg/kg concentration; format: functional
[5] = target: T1, Polyunsaturated fatty acid 5-lipoxygenase (Homo sapiens); assay: Inhibitory activity against lipoxygenase (LO) at 10 uM concentration; method in brief: as §1
[6] = target: T1, Polyunsaturated fatty acid 5-lipoxygenase (Homo sapiens); assay: Inhibitory activity against lipoxygenase (LO) at 1 uM concentration; method in brief: as §1
Cyclooxygenase [7] = target: T2, Cyclooxygenase (Homo sapiens, UniProt P35354+P23219); assay: Inhibitory activity against Prostaglandin G/H synthase at 10 uM concentration; format: protein assay
Method in brief: (§2)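 Human platelets (10^7/0.5 mL) in Ca2+-free pH 7 phosphate buffer incubated with compound for 15 min at 37 °C with shaking. Prostaglandin-thromboxane band areas measured as % of total radioactivity. Inhibition = (1 − cmd/cntl) × 100; single determination run in duplicate; ANOVA, p<0.05.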

Cyclooxygenase [8] = target: T2, Cyclooxygenase; assay: Inhibitory activity against Prostaglandin G/H synthase at 1 uM concentration; format: protein assay; method in brief: as §2
Rattus norvegicus [9] = assay: Inhibitory activity against developing adjuvant-induced arthritis (Dev AA) in rat at 50 mg/kg concentration; format: functional
[10] = target: T1, Polyunsaturated fatty acid 5-lipoxygenase (Homo sapiens); assay: Inhibitory activity against lipoxygenase (LO) at 1 uM concentration; % inhibition not statistically different from control; method in brief: as §1
Rattus norvegicus [11] = assay: Effective dose of compound to inhibit carrageenan induced paw edema in rat was determined; format: functional
Method in brief: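 Male CD rats (150 ± 10 g), 10 per group. Compound or vehicle (1% acacia in water) given orally 1 h before subplantar injection of 0.1 mL 1% carrageenan in saline into the right hind paw. Paw volume measured by mercury displacement before dosing and 3 h after carrageenan; the difference is the edema volume.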

Rattus norvegicus [12] = assay: Inhibitory activity against developing adjuvant-induced arthritis (Dev AA) in rat at 5 mg/kg concentration; decrease in paw volume statistically significant compared to control.; format: functional
Rattus norvegicus [13] = species: Rattus norvegicus; assay: Effective dose of compound to inhibit adjuvant-induced arthritis (Dev AA) in rat; format: functional
Rattus norvegicus [14] = species: Rattus norvegicus; assay: Effective dose of compound to inhibit acetic acid induced writhing in rat was determined; format: functional
Rattus norvegicus [15] = species: Rattus norvegicus; assay: Effective dose of compound to inhibit established adjuvant arthritis (EstAA) in rat; format: functional
Method in brief: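 Arthritis induced in male Lewis rats with Mycobacterium butyricum adjuvant in the right hind footpad. Rats with arthritis established by day 14 after injection were selected, then dosed orally for 14 days. Noninjected paw volume measured by mercury displacement. % inhibition versus untreated arthritic controls.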

Rattus norvegicus [16] = species: Rattus norvegicus; assay: Dose of compound to produce a 50% ulcerogenic response in rats was determined; format: functional
Method in brief: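 Ulcerogenic dose: value taken as the dose giving 50% response on a graded scale, 0% = no ulcers or redness in stomach or intestines, 100% = major lesions in both stomach and intestines. Method follows a cited procedure.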

Cyclooxygenase [17] = target: T2, Cyclooxygenase; assay: Inhibitory activity against Prostaglandin G/H synthase from human platelets was determined

SMILES: CC(C)(C)c1cc(/C=C2\CCOC2=O)cc(C(C)(C)C)c1O
- inhibition [1]: 67%
- inhibition [2]: 34%
- inhibition in vivo at 5 mg/kg (Rattus norvegicus [3]): 39%
- inhibition in vivo at 25 mg/kg (Rattus norvegicus [4]): 63%

SMILES: CC(C)(C)c1cc(CCc2cccnc2)cc(C(C)(C)C)c1O
- inhibition [5]: 63%
- inhibition [6]: 13%
- inhibition in vivo at 25 mg/kg (Rattus norvegicus [4]): 3%

SMILES: CC(C)(C)c1cc(/C=C/c2ccccc2C(=O)O)cc(C(C)(C)C)c1O
- inhibition (Cyclooxygenase [7]): 53%
- inhibition (Cyclooxygenase [8]): 21%
- inhibition [2]: 10%

SMILES: CC(C)(C)c1cc(/C=C/C(=O)c2cccs2)cc(C(C)(C)C)c1O
- inhibition [1]: 84%
- inhibition (Cyclooxygenase [7]): 75%
- inhibition (Cyclooxygenase [8]): 44%
- inhibition [2]: 39%
- inhibition in vivo at 50 mg/kg (Rattus norvegicus [9]): 8%

SMILES: CCC(C)(C)c1cc(/C=C/c2cccnc2)cc(C(C)(C)CC)c1O
- inhibition [6]: 27%
- inhibition in vivo at 25 mg/kg (Rattus norvegicus [4]): 50%

SMILES: CCOC(=O)/C(=C\c1cc(C(C)(C)C)c(O)c(C(C)(C)C)c1)c1cccnc1
- inhibition [1]: 83%
- inhibition (Cyclooxygenase [7]): 78%
- inhibition (Cyclooxygenase [8]): 54%
- inhibition [2]: 23%
- inhibition in vivo at 50 mg/kg (Rattus norvegicus [9]): 24%

SMILES: CC(C)(C)c1cc(C/C=C/c2cccs2)cc(C(C)(C)C)c1O
- inhibition [5]: 49%
- inhibition [10]: 7%

SMILES: CC(C)(C)c1cc(/C=C/c2ccc(Cl)s2)cc(C(C)(C)C)c1O
- inhibition [5]: 28%
- inhibition [6]: 19%
- inhibition in vivo at 50 mg/kg (Rattus norvegicus [9]): 45%

SMILES: CC(C)(C)c1cc(/C=C/c2ccccn2)cc(C(C)(C)C)c1O
- inhibition [5]: 88%
- inhibition in vivo at 5 mg/kg (Rattus norvegicus [3]): 36%
- inhibition [6]: 34%
- inhibition in vivo at 50 mg/kg (Rattus norvegicus [9]): 74%

SMILES: CC(C)(C)c1cc(/C=C/C(=O)c2ccsc2)cc(C(C)(C)C)c1O
- inhibition (Cyclooxygenase [7]): 80%
- inhibition (Cyclooxygenase [8]): 56%
- inhibition [5]: 91%
- inhibition [2]: 53%
- inhibition in vivo at 50 mg/kg (Rattus norvegicus [9]): 0%

SMILES: CC(C)(C)c1cc(C(=O)/C=C/c2ccsc2)cc(C(C)(C)C)c1O
- inhibition [1]: 69%
- inhibition (Cyclooxygenase [7]): 83%
- inhibition (Cyclooxygenase [8]): 73%
- inhibition [2]: 16%
- inhibition in vivo at 50 mg/kg (Rattus norvegicus [9]): 13%

SMILES: CC(C)(C)c1cc(/C=C/c2cccc(C(F)(F)F)c2)cc(C(C)(C)C)c1O
- inhibition (Cyclooxygenase [7]): 18%
- inhibition (Cyclooxygenase [8]): 9%
- inhibition [5]: 22%
- inhibition [2]: 19%
- inhibition in vivo at 50 mg/kg (Rattus norvegicus [9]): 0%

SMILES: CC(C)c1cc(/C=C/c2cccs2)cc(C(C)C)c1O
- inhibition [6]: 82%

SMILES: CC(C)(C)c1cc(/C=C/c2ccc[n+]([O-])c2)cc(C(C)(C)C)c1O
- inhibition [1]: 59%
- inhibition (Cyclooxygenase [7]): 73%
- inhibition (Cyclooxygenase [8]): 24%
- inhibition [2]: 21%
- inhibition in vivo at 25 mg/kg (Rattus norvegicus [4]): 26%

SMILES: CC(C)(C)c1cc(/C=C/c2cccnc2)ccc1O
- inhibition [5]: 81%
- inhibition [6]: 29%
- inhibition in vivo at 25 mg/kg (Rattus norvegicus [4]): 3%

SMILES: COc1ccc(/C=C/c2cc(C(C)(C)C)c(O)c(C(C)(C)C)c2)cc1OC
- inhibition [5]: 20%
- inhibition [6]: 12%
- inhibition in vivo at 50 mg/kg (Rattus norvegicus [9]): 26%

SMILES: Cc1ccc(/C=C/c2cc(C(C)(C)C)c(O)c(C(C)(C)C)c2)cc1
- inhibition [1]: 27%
- inhibition (Cyclooxygenase [7]): 52%
- inhibition (Cyclooxygenase [8]): 12%
- inhibition [2]: 6%
- inhibition in vivo at 5 mg/kg (Rattus norvegicus [3]): 55%
- inhibition in vivo at 50 mg/kg (Rattus norvegicus [9]): 97%

SMILES: CC(C)(C)c1cc(/C=C/c2ccncc2)cc(C(C)(C)C)c1O
- inhibition [5]: 6%
- inhibition in vivo at 50 mg/kg (Rattus norvegicus [9]): 0%

SMILES: COc1ccc(/C=C/c2cc(C(C)(C)C)c(O)c(C(C)(C)C)c2)cc1
- inhibition [5]: 12%
- inhibition [6]: 18%
- inhibition in vivo at 50 mg/kg (Rattus norvegicus [9]): 0%

SMILES: Cc1cc(/C=C/c2cccnc2)cc(C(C)(C)C)c1O
- inhibition [5]: 85%
- inhibition [6]: 75%
- inhibition in vivo at 25 mg/kg (Rattus norvegicus [4]): 22%

SMILES: CC(C)(C)c1cc(/C=C/c2ccccc2)cc(C(C)(C)C)c1O
- inhibition [1]: 14%
- inhibition (Cyclooxygenase [7]): 79%
- inhibition (Cyclooxygenase [8]): 34%
- inhibition [2]: 12%
- inhibition in vivo at 50 mg/kg (Rattus norvegicus [9]): 42%

SMILES: CC(C)(C)c1cc(C(=O)c2cccs2)cc(C(C)(C)C)c1O [PRIFELONE]
- inhibition [5]: 82%
- inhibition in vivo at 5 mg/kg (Rattus norvegicus [3]): 24%
- inhibition [6]: 17%
- inhibition in vivo at 25 mg/kg (Rattus norvegicus [4]): 96%

SMILES: CC(C)(C)c1cc(/C=C/c2ccc(Cl)c(Cl)c2)cc(C(C)(C)C)c1O
- inhibition [1]: 3%
- inhibition (Cyclooxygenase [7]): -5%
- inhibition (Cyclooxygenase [8]): -16%
- inhibition [2]: 18%
- inhibition in vivo at 50 mg/kg (Rattus norvegicus [9]): 10%

SMILES: CCC(C)(C)c1cc(/C=C/c2cccs2)cc(C(C)(C)CC)c1O
- inhibition [6]: 10%
- inhibition in vivo at 25 mg/kg (Rattus norvegicus [4]): 40%

SMILES: CC(C)(C)c1cc(/C=C/c2ccc(Cl)cc2)cc(C(C)(C)C)c1O
- inhibition [1]: 16%
- inhibition (Cyclooxygenase [7]): 66%
- inhibition (Cyclooxygenase [8]): 31%
- inhibition [2]: 6%
- inhibition in vivo at 50 mg/kg (Rattus norvegicus [9]): 42%

SMILES: Oc1ccc(/C=C/c2cccnc2)cc1
- inhibition [1]: 41%
- inhibition (Cyclooxygenase [7]): 5%
- inhibition (Cyclooxygenase [8]): 28%

SMILES: CC(C)(C)c1cc(C(=O)/C=C/c2cccs2)cc(C(C)(C)C)c1O
- inhibition (Cyclooxygenase [7]): 83%
- inhibition (Cyclooxygenase [8]): 72%
- inhibition [5]: 59%
- inhibition [2]: 10%
- inhibition in vivo at 50 mg/kg (Rattus norvegicus [9]): 0%

SMILES: CC(C)(C)c1cc(/C=C/c2cccnc2)cc(C(C)(C)C)c1O
- ED50 (Rattus norvegicus [11]): 16.5 mg/kg
- inhibition in vivo at 5 mg/kg (Rattus norvegicus [12]): 56%
- ED50 (Rattus norvegicus [13]): 2.1 mg/kg
- ED50 (Rattus norvegicus [14]): 3.9 mg/kg
- inhibition [5]: 84%
- ED50 (Rattus norvegicus [15]): 4 mg/kg
- inhibition [6]: 26%
- inhibition in vivo at 50 mg/kg (Rattus norvegicus [9]): 82%
- UD50 (Rattus norvegicus [16]): 202 mg/kg

SMILES: CC(C)(C)c1cc(/C=C/c2cccs2)cc(C(C)(C)C)c1O
- inhibition in vivo at 5 mg/kg (Rattus norvegicus [12]): 57%
- inhibition [5]: 88%
- inhibition [6]: 25%
- inhibition in vivo at 50 mg/kg (Rattus norvegicus [9]): 77%
- IC50 (Cyclooxygenase [17]): 63 nM

SMILES: CC(C)c1cc(/C=C/c2cccnc2)cc(C(C)C)c1O
- inhibition [5]: 87%
- inhibition [6]: 73%
- inhibition in vivo at 25 mg/kg (Rattus norvegicus [4]): 17%

SMILES: CC(C)(C)c1cc(/C=C/c2ccc(F)cc2)cc(C(C)(C)C)c1O
- inhibition [1]: 46%
- inhibition (Cyclooxygenase [7]): 70%
- inhibition (Cyclooxygenase [8]): 52%
- inhibition [2]: 23%
- inhibition in vivo at 50 mg/kg (Rattus norvegicus [9]): 58%

SMILES: CC(C)(C)c1cc(/C=C/c2ccsc2)cc(C(C)(C)C)c1O
- inhibition [5]: 81%
- inhibition in vivo at 5 mg/kg (Rattus norvegicus [3]): 31%
- inhibition [6]: 9%
- inhibition in vivo at 50 mg/kg (Rattus norvegicus [9]): 62%
